This is an account of results in ChEMBL document CHEMBL4017492, “Discovery of a para-Acetoxy-benzyl Ester Prodrug of a Hydroxamate-Based Glutamate Carboxypeptidase II Inhibitor as Oral Therapy for Neuropathic Pain” (J Med Chem, 2017).

Activity calls are given as the source filed them. The rule behind the calls is not given here. Some results are limits rather than exact numbers.

Series [1] deals with Plasma. The experiment in a line: Metabolic stability in mouse plasma at 10 uM measured upto 60 mins by LC-MS/MS analysis. It counts as ADME, cell-free. To be noted: 1 h. Summed up: (§1)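 Compounds at 10 μM spiked into mouse plasma and shaken at 37 °C. Triplicate aliquots taken at 0 and 60 min and quenched with 2 volumes of ice-cold acetonitrile containing losartan 5 μM as internal standard. Centrifuged and supernatant diluted with water. Parent loss and metabolites identified by LC–ESI-TOF on C18 using a formic acid/acetonitrile gradient and extracted-ion chromatograms.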

Series [2] has as its target Glutamate carboxypeptidase 2 (Homo sapiens, UniProt Q04609). The experiment in a line: Inhibition of recombinant human glutamate carboxypeptidase 2 (44 to 750 residues) overexpressed in Drosophila Schneider S2 cells using [3H]-NAAG/NAAG as substrate preincubated for 15 mins followed by substrate addition measured after 20 mins by liquid scintillation counting method. Summed up:
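Radioenzymatic assay. rhGCPII (30 ng/mL) preincubated with inhibitor at varying concentrations for 15 min at 37 °C in 20 mM Tris, 150 mM NaCl, pH 8.0. Started with 0.31 μM NAAG plus 15 nM 3H-NAAG and run 20 min. Stopped with phosphate/EDTA/β-mercaptoethanol, pH 7.4. Released glutamate separated by ion exchange and counted by scintillation. IC50 obtained from inhibition curves.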

Series [3] relates to Plasma. The experiment in a line: Prodrug conversion in CD1 mouse plasma assessed as 4-Carboxy-alpha-[3-(hydroxyamino)-3-oxopropyl]-benzenepropanoic acid formation at 10 mg/kg equiv of 4-Carboxy-alpha-[3-(hydroxyamino)-3-oxopropyl]-benzenepropanoic acid after 30 mins by LC-MS/MS analysis. It counts as ADME, organism-based. To be noted: in vivo, 0.5 h. Summed up:
(§2)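 Male CD-1 mice (25–30 g) given a single oral dose equivalent to 10 mg/kg of parent, in 50 mM HEPES-buffered saline at pH 7.4. Killed by pentobarbital at 30 min and blood taken by cardiac puncture into heparin. Plasma stored at −80 °C, then assayed for parent by LC-MS/MS on C18 with a formic acid/acetonitrile gradient. Mean ± SEM, n = 3.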

The test system of series [4] is Plasma. The experiment in a line: Prodrug conversion in mouse plasma assessed as 4-Carboxy-alpha-[3-(hydroxyamino)-3-oxopropyl]-benzenepropanoic acid formation at 10 uM measured upto 60 mins by LC-MS/MS analysis. It counts as ADME, cell-free. To be noted: 1 h. Summed up: as §1
Series [5] deals with Plasma. The series is described as follows: Drug metabolism in mouse plasma assessed as 2-(4-(ethoxycarbonyl)benzyl)-5-(hydroxyamino)-5-oxopentanoic acid formation at 10 uM measured after 60 mins by LC-MS/MS analysis. Type of series: ADME, cell-free. Conditions: 1 h. Summed up: as §1
For series [6], the system named is Rattus norvegicus. The experiment in a line: Analgesic activity in Sprague-Dawley rat assessed as reduction in chronic constriction injury induced hyperalgesic neuropathic pain on ligated side at 4.6 mg/kg/day administered via oral gavage measured upto 8 days relative to vehicle-treated control. Type of series: functional, organism-based. Summed up: (§3)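 Male Sprague–Dawley rats (200–250 g; n = 10–15 per group) with sciatic nerve loosely ligated (four 4.0 chromic gut ligatures, 1 mm apart). Testing began 10 days post-surgery. Plantar thermal stimulus (Hargreaves) applied to the hind paw, withdrawal latency read to 0.1 s. Dosed daily by oral gavage, and 1 h before each test session. Two sessions per week; compared with vehicle by Student's t-test.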

In series [7] the test system is Rattus norvegicus. The series is described as follows: Effect on response latency to thermal stimulus in Sprague-Dawley rat at 4.6 mg/kg administered via oral gavage relative to vehicle-treated control. Conditions: in vivo. Type of series: organism-based. Put shortly:
as §3

Series [8] relates to Plasma. The series is described as follows: Prodrug conversion in CD1 mouse plasma assessed as 4-Carboxy-alpha-[3-(hydroxyamino)-3-oxopropyl]-benzenepropanoic acid formation at 10 mg/kg equiv of 4-Carboxy-alpha-[3-(hydroxyamino)-3-oxopropyl]-benzenepropanoic acid after 30 mins by LC-MS/MS analysis relative to 4-Carboxy-alpha-[3-(hydroxyamino)-3-oxopropyl]-benzenepropanoic acid alone. Type of series: ADME, organism-based. Conditions: in vivo, 0.5 h. Summed up: as §2

A short description of series [9]: Prodrug conversion in Tris/NaCl buffer assessed as 4-Carboxy-alpha-[3-(hydroxyamino)-3-oxopropyl]-benzenepropanoic acid formation at pH 8. Summed up: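 Stability tested under the enzyme assay conditions: 30 min in aqueous buffer (20 mM Tris, 150 mM NaCl), pH 8.0.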
The test system of series [10] is Rattus norvegicus. The experiment in a line: Analgesic activity in Sprague-Dawley rat assessed as reduction in chronic constriction injury induced hyperalgesic neuropathic pain on ligated side at 100 mg/kg/day administered via oral gavage measured upto 8 days relative to vehicle-treated control. Type of series: functional, organism-based. Summed up: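 Male Sprague–Dawley rats (200–250 g; n = 10–15 per group) received sciatic nerve constriction with four loose 4.0 chromic gut ligatures spaced 1 mm apart. Testing began 10 days after surgery. Dosing was daily by oral gavage, given 1 h before testing on test days. Hind-paw withdrawal latency to a plantar thermal stimulus (Hargreaves) was read to 0.1 s, with normal response within 15 s. Difference score was nonligated minus ligated latency. Sessions were twice weekly, and groups were compared by t-test versus control.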

Glutamate carboxypeptidase 2, sequence (Q04609 whole entry, the tested form may be a part): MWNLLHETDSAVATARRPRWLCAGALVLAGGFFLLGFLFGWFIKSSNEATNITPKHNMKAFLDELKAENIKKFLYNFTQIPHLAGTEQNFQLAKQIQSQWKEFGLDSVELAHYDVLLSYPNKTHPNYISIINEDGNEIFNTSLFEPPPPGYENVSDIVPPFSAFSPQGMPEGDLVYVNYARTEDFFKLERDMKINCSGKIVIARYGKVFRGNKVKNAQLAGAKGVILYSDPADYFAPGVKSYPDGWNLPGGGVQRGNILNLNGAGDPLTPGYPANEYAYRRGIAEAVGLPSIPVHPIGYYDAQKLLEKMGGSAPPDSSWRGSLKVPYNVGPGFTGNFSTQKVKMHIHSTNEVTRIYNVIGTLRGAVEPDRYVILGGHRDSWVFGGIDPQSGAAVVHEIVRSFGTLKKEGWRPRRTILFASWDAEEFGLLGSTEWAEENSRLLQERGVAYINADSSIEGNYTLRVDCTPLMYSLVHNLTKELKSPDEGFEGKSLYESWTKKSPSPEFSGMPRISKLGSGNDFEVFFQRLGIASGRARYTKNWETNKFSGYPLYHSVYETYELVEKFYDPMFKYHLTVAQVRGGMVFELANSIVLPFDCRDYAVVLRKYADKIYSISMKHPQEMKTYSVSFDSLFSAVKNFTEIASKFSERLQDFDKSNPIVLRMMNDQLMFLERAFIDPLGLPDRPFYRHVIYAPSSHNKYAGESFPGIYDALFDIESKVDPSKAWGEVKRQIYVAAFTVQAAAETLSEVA

`O=C(CCC(Cc1ccc(C(=O)O)cc1)C(=O)O)NO` (centres undefined): the Stability entry in the series with Plasma [1] is “Stable”. For the same compound, the IC50 in [2] amounted to 0.04 µM.

In the case of `CCOC(=O)c1ccc(CC(CCC(=O)NOCc2ccc(OC(C)=O)cc2)C(=O)O)cc1` (centres undefined), the IC50 in [2] was over 5 µM. Also, the Drug metabolism entry with Plasma [3] is “Metabolite_Notdetected”; in the series on Plasma [4], “Metabolite_Notdetected”; in the series on Plasma [5] it was “Metabolite_Detected”.

On to `CC(=O)ONC(=O)CCC(Cc1ccc(C(=O)O)cc1)C(=O)O` (centres undefined), for which the IC50 in series [2] was over 5 µM.

In the case of `CC(=O)Oc1ccc(CONC(=O)CCC(Cc2ccc(C(=O)O)cc2)C(=O)O)cc1` (centres undefined), the result in the series on Rattus norvegicus [6] was Active. Further, the IC50 in series [2] was over 5 µM. Besides, the Activity result with Rattus norvegicus [7] is given as “Non-Toxic”. For the same compound, the “fold change (FC)” value in the series with Plasma [8] is 5. In the series with Plasma [4], the Drug metabolism result is “Metabolite_Detected”.

`Cc1oc(=O)oc1CONC(=O)CCC(Cc1ccc(C(=O)O)cc1)C(=O)O` (centres undefined): the Drug metabolism result in [9] is listed as “Metabolite detected”.

For the compound `NCC1(CC(=O)O)CCCCC1`, the outcome in the series on Rattus norvegicus [10] was Active.

As for `CC(=O)Oc1ccc(CONC(=O)CCC(Cc2ccc(C(=O)OCOC(=O)OC(C)C)cc2)C(=O)O)cc1` (centres undefined), in series [2], the IC50 was over 5 µM. Also, in the series with Plasma [8], the “fold change (FC)” value amounted to 4. The Drug metabolism result with Plasma [4] is “Metabolite_Detected”.

As to `CCOC(=O)c1ccc(CC(CCC(=O)NOCc2ccc(OC(C)=O)cc2)C(=O)OCC)cc1` (centres undefined), in [2], the IC50 was over 5 µM. Besides, the Drug metabolism entry in the series on Plasma [3] is given as “Metabolite_Notdetected”.

What is called IC50 is the concentration needed to halve the response being measured.
